Data: ChEMBL document CHEMBL4680154, “The optimization of xanthine derivatives leading to HBK001 hydrochloride as a potent dual ligand targeting DPP-IV and GPR119” (Eur J Med Chem, 2020)
In brackets after ≈: the same amount, converted by molar mass.

Key:
Mus musculus = test: Antidiabetic activity in ICR mouse assessed as reduction in blood glucose AUC at 10 mg/kg, po administered as single dose followed by glucose challenge measured upto 120 mins by OGTT relative to control; assay type: functional; set-up: scale not given: the % may be the effect or the level left; settings: time min <=120
In short: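 ICR mice were fasted overnight and dosed by oral gavage, with distilled water as vehicle, before an oral glucose load of 2 g/kg. Tail-tip blood was sampled at 0, 30, 60 and 120 min and glucose measured by the glucose oxidase method. AUC was compared with the vehicle group. n = 10 per group, mean ± SEM.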

[1] = target: T1, Glucose-dependent insulinotropic receptor (Homo sapiens) (UniProt Q8TDV5); test: Agonist activity at CREB-LBD and Gal4-DBD fused recombinant human GPR119 expressed in HEK293 cells at 1 uM by firefly luciferase assay relative to AR231453; assay type: functional, cell-based
T1 sequence (whole entry): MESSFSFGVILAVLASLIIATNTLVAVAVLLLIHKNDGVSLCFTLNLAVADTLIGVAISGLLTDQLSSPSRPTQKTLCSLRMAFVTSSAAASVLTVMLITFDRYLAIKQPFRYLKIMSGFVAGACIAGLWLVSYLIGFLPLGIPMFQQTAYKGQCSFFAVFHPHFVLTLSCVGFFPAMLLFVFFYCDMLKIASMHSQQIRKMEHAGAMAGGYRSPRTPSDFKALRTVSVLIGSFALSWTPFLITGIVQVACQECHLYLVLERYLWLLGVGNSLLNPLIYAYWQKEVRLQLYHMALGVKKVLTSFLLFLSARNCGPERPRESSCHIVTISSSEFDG
In short: (§1)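 HEK293 cells transiently transfected with human GPR119, a Gal4-DBD/CREB-LBD fusion and a Gal4 UAS-driven luciferase reporter, then treated with compound (DMSO vehicle). Firefly luciferase luminescence read. Activation fold = compound/vehicle, expressed as percent of the AR231453 activation fold. EC50 obtained by curve fitting.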

DPP8/9 = DPP8/9 (Homo sapiens, UniProt Q6V1X1+Q86TI2); test: Inhibition of recombinant human DPP8/9 expressed in Rosetta cells at 10 uM using Gly-Pro-p-nitroanilide as substrate incubated for 1 hr relative to control; settings: probe Gly-Pro-p-nitroanilide
[2] = target: T2, Glucose-dependent insulinotropic receptor (Homo sapiens, UniProt Q8TDV5); test: Agonist activity at CREB-LBD and Gal4-DBD fused recombinant human GPR119 expressed in HEK293 cells by firefly luciferase assay; assay type: functional, cell-based; in short: as §1
T2 sequence (Q8TDV5 whole entry): T1 sequence (whole entry)

[3] = Tmax in ICR mouse plasma at 20 mg/kg, po measured up to 24 hrs; assay type: ADME, organism-based
In short: (§2)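 Male ICR mice (26–27 g), three per route. Oral dose given as a 2 mg/mL suspension in 0.5% carboxymethyl cellulose; intravenous dose as 0.4 mg/mL in 30% SBECD with 1 mol/L HCl. Blood taken at 5, 15, 30 min and 1, 2, 4, 7, 24 h; plasma stored at -80 °C. Non-compartmental analysis; F = (AUCpo×dose iv)/(AUCiv×dose po).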

[4] = Elimination half life in ICR mouse plasma at 2 mg/kg, iv measured up to 24 hrs; assay type: ADME, organism-based; settings: read-out: beta t1/2 (converted); in short: as §2
Vero = test: Cytotoxicity against African green monkey Vero cells incubated for 48 hrs by MTT assay; settings: Chlorocebus sabaeus
[5] = AUC(0 to t) in ICR mouse plasma at 20 mg/kg, po measured up to 24 hrs; assay type: ADME, organism-based; set-up: route oral, dose 20 mg/kg, time <=24; in short: as §2
[6] = Mean residence time (0 to infinity) in ICR mouse at 2 mg/kg, iv measured up to 24 hrs; assay type: ADME, organism-based; settings: in vivo; in short: as §2
[7] = AUC(0 to infinity) in Sprague-Dawley rat plasma at 30 mg/kg, po measured up to 24 hrs; assay type: ADME, organism-based; set-up: route oral, dose 30 mg/kg, time <=24
In short: (§3)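 Male SD rats (180–200 g), three per route, dosed as free base content. Oral formulation in 0.5% carboxymethyl cellulose; intravenous formulation in normal saline. Sampling at 5, 15, 30 min and 1, 1.5, 2, 4, 6, 8, 12, 24 h; plasma kept at -80 °C. Non-compartmental parameters; F = (AUCpo×dose iv)/(AUCiv×dose po).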

[8] = AUC(0 to infinity) in ICR mouse plasma at 2 mg/kg, iv measured up to 24 hrs; assay type: ADME, organism-based; set-up: route intravenous, dose 2 mg/kg, time <=24; in short: as §2
[9] = Metabolic stability in human hepatocytes assessed as parent compound remaining incubated for 30 mins by LC-MS/MS analysis; assay type: ADME, cell-based, Hepatocyte; settings: read-out: Stabilty
In short: (§4)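 Hepatocytes from male ICR/CD-1 mice, male Sprague-Dawley rats, or mixed human donors. Parent compound measured after 30 min incubation and normalised to the time-zero concentration.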

[10] = Elimination half life in ICR mouse plasma at 20 mg/kg, po measured up to 24 hrs; assay type: ADME, organism-based; settings: read-out: beta t1/2 (converted); in short: as §2
[11] = Cmax in ICR mouse plasma at 20 mg/kg, po measured up to 24 hrs; assay type: ADME, organism-based; set-up: route oral, dose 20 mg/kg, time <=24; in short: as §2
[12] = Elimination half-life in Sprague-Dawley rat plasma at 30 mg/kg, po measured up to 24 hrs; assay type: ADME, organism-based; settings: read-out: beta t1/2 (converted); in short: as §3
[13] = AUC(0 to infinity) in ICR mouse plasma at 20 mg/kg, po measured up to 24 hrs; assay type: ADME, organism-based; set-up: route oral, dose 20 mg/kg, time <=24; in short: as §2
[14] = AUC(0 to t) in ICR mouse plasma at 2 mg/kg, iv measured up to 24 hrs; assay type: ADME, organism-based; set-up: route intravenous, dose 2 mg/kg, time <=24; in short: as §2
[15] = Oral bioavailability in ICR mouse at 20 mg/kg; assay type: ADME, organism-based; settings: in vivo; in short: as §2
[16] = Mean residence time (0 to infinity) in ICR mouse at 20 mg/kg, po measured up to 24 hrs; assay type: ADME, organism-based; settings: in vivo; in short: as §2
[17] = Cmax in Sprague-Dawley rat plasma at 30 mg/kg, po measured up to 24 hrs; assay type: ADME, organism-based; set-up: route oral, dose 30 mg/kg, time <=24; in short: as §3
[18] = Metabolic stability in ICR/CD-1 mouse hepatocytes assessed as parent compound remaining incubated for 30 mins by LC-MS/MS analysis; assay type: ADME, cell-based, Hepatocyte; settings: read-out: Stabilty; in short: as §4
[19] = Cmax in ICR mouse plasma at 2 mg/kg, iv measured up to 24 hrs; assay type: ADME, organism-based; set-up: route intravenous, dose 2 mg/kg, time <=24; in short: as §2
[20] = AUC(0 to t) in Sprague-Dawley rat plasma at 30 mg/kg, po measured up to 24 hrs; assay type: ADME, organism-based; set-up: route oral, dose 30 mg/kg, time <=24; in short: as §3
[21] = Metabolic stability in Sprague-Dawley rat hepatocytes assessed as parent compound remaining incubated for 30 mins by LC-MS/MS analysis; assay type: ADME, cell-based, Hepatocyte; settings: read-out: Stabilty; in short: as §4
[22] = Oral bioavailability in Sprague-Dawley rat at 30 mg/kg; assay type: ADME, organism-based; settings: in vivo; in short: as §3
[23] = Tmax in Sprague-Dawley rat plasma at 30 mg/kg, po measured up to 24 hrs; assay type: ADME, organism-based; in short: as §3
[24] = Mean residence time (0 to infinity) in Sprague-Dawley rat at 30 mg/kg, po measured up to 24 hrs; assay type: ADME, organism-based; settings: in vivo; in short: as §3

## N[C@@H](CC(=O)N1CCn2c(nnc2C(F)(F)F)C1)Cc1cc(F)c(F)cc1F [SITAGLIPTIN]
Mus musculus
  Activity: 27.3%

## CC#CCn1c(N2CCC[C@@H](N)C2)nc2c1c(=O)n(CCCN1CCN(c3cc(C)nn3-c3ccccc3)CC1)c(=O)n2C
[1]; filed as agonist
  Activity: 42%
DPP8/9
  inhibition at 1 h, 10 µM: 15.4%

## CC#CCn1c(N2CCC[C@@H](N)C2)nc2c1c(=O)n(CCCN1CCC(c3nnnn3-c3ccccc3)CC1)c(=O)n2C
[1]; filed as agonist
  Activity: 53%
DPP8/9
  inhibition at 1 h, 10 µM: 4.6%

## COc1c(Nc2ccc(S(C)(=O)=O)nc2C)ncnc1OC1CCN(C(=O)OC(C)C)CC1 [ADP-597]
Mus musculus
  Activity: 19.9%

## CC#CCn1c(N2CCC[C@@H](N)C2)nc2c1c(=O)n(CCCN1CCN(c3ncc(F)cn3)CC1)c(=O)n2C
[1]; filed as agonist
  Activity: 78%
[2]
  EC50: 1410 nM

## CC#CCn1c(N2CCC[C@@H](N)C2)nc2c1c(=O)n(CCCN1CCN(c3nnc(-c4ccccc4)[nH]3)CC1)c(=O)n2C
[1]
  Activity: 38%
DPP8/9
  inhibition at 1 h, 10 µM: 7.3%

## CC#CCn1c(N2CCC[C@@H](N)C2)nc2c1c(=O)n(CCCN1CCN(c3nc(-c4ccccc4)no3)CC1)c(=O)n2C
[3]
  Tmax: 0.42 h
[4]
  half-life: 1.64 h
Vero
  IC50: 46.6 µg/mL (≈ 79.4 µM)
[5]
  AUC(0-t) at 24 h: 308 ng·h/mL
[6]
  MRT inf: 0.76 h
[7]
  AUC(0-inf): 502 ng·h/mL
[8]
  AUC(0-inf): 261 ng·h/mL
[9]
  remaining at 0.5 h: 101%
[10]
  half-life: 1.06 h
[11]
  Cmax: 213 ng/mL
[12]
  half-life: 1.11 h
[13]
  AUC(0-inf): 318 ng·h/mL
[2]
  EC50: 1400 nM
[14]
  AUC(0-t) at 24 h: 257 ng·h/mL
[15]
  bioavailability: 12.2%
DPP8/9
  inhibition at 1 h, 10 µM: 0%
[16]
  MRT inf: 1.22 h
[17]
  Cmax: 192 ng/mL
[18]
  remaining at 0.5 h: 32%
[19]
  Cmax: 850 ng/mL
[20]
  AUC(0-t) at 24 h: 468 ng·h/mL
[21]
  remaining at 0.5 h: 23.8%
[22]
  bioavailability: 31.8%
[23]
  Tmax: 1.17 h
[24]
  MRT inf: 2.11 h

## CC#CCn1c(N2CCC[C@@H](N)C2)nc2c1c(=O)n(CCCN1CCN(c3ncc(CCC)cn3)CC1)c(=O)n2C
[1]; filed as agonist
  Activity: 84%
[2]
  EC50: 1850 nM

## CC#CCn1c(N2CCC[C@@H](N)C2)nc2c1c(=O)n(CCCN1CCN(c3noc(-c4ccccc4)n3)CC1)c(=O)n2C
Vero
  IC50: 8.7 µg/mL (≈ 14.8 µM)
[9]
  remaining at 0.5 h: 82%
[1]; filed as agonist
  Activity: 89%
[2]
  EC50: 1450 nM
[18]
  remaining at 0.5 h: 24.2%
[21]
  remaining at 0.5 h: 25%

## CC#CCn1c(N2CCC[C@@H](N)C2)nc2c1c(=O)n(CCCN1CCN(c3ncc(C(F)(F)F)cn3)CC1)c(=O)n2C
[1]; filed as agonist
  Activity: 90%
[2]
  EC50: 4020 nM

## CC#CCn1c(N2CCC[C@@H](N)C2)nc2c1c(=O)n(CCCN1CCN(c3ncc(C)cn3)CC1)c(=O)n2C
[1]; filed as agonist
  Activity: 60%
[2]
  EC50: 2560 nM

## CC#CCn1c(N2CCC[C@@H](N)C2)nc2c1c(=O)n(CCCN1CCN(c3nc(-c4ccccc4)cs3)CC1)c(=O)n2C
Vero
  IC50: 4.3 µg/mL (≈ 7.15 µM)
[9]
  remaining at 0.5 h: 91.5%
[1]; filed as agonist
  Activity: 56%
[2]
  EC50: 650 nM
DPP8/9
  inhibition at 1 h, 10 µM: 0%
[18]
  remaining at 0.5 h: 68.3%
[21]
  remaining at 0.5 h: 39.6%
